Bioassay records from PubChem.
GalR3 antag – human GalR3 antagonism | O60755 | HEK293 GalR3-CNG cAMP membrane potential fluorescence; galR3 body fused to GalR1 C-terminus | inhibition, % at 3 µM | 360,000 compounds, 0.44% hits | AID 651719;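 active = inhibition above the screen-wide average plus 3 SD, cut at about 13% in these data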;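 also: forskolin and galanin both at EC90 stimulate the cells; cAMP rise reported by CNG channel membrane potential dye signal; 0% = forskolin plus galanin with DMSO and 100% = forskolin alone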
Target sequence (O60755 1-299 limits assumed): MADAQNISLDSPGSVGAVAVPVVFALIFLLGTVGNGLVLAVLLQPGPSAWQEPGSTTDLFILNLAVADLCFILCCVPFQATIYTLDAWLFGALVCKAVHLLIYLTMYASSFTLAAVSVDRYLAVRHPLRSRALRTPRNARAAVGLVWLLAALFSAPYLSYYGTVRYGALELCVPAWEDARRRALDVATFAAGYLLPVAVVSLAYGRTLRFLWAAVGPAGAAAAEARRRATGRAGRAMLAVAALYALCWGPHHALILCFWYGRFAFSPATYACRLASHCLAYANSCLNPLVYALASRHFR
CHO parental Ca – counter-screen for OX1R antagonists: effect in parental CHO cells; parental CHO-K1, ATP-induced calcium, Fluo-8 fluorescence; 330,000 compounds, 0.63% hits; inhibition, % at 5.6 µM;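 active = inhibition above that plate's mean sample inhibition plus 3 SD, cut at about 26% in these data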;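 also: 0% = ATP-challenged DMSO wells and 100% = DMSO wells without ATP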
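Measured by: calcium-sensitive Fluo-8 fluorescence / Test system: CHO parental line / Controls: ATP-challenged DMSO wells low, unchallenged DMSO wells high / Measure: % inhibition / Compound: single nominal dose of 5.6 µM per compound / Replicates: single well per compound, no replicates / Reagent: ATP as calcium-mobilizing challenge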
OX1R antag-1 – antagonists of human orexin 1 receptor (OX1R); O43613; OX1R-expressing cells, FRET antagonist read-out; inhibition, % at 6.6 µM; 330,000 compounds, 1.8% hits; AID 485270; in the data active = inhibition mostly above about 38%, no sharp cut-off; inactive = mostly below about 40%;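 also: 0% = agonist challenge alone and 100% = reference antagonist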
OX1R antag-2 – antagonists of human orexin 1 receptor; O43613; CHO/OX1R cells, Fluo-8 calcium fluorescence, orexin A; inhibition, % at 5 µM; 330,000 compounds, 0.43% hits; AID 434989;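 active = inhibition above its plate's threshold, mean inhibition of all tested compounds on the plate plus 3 SD, cut at about 37% in these data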;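 also: 0% = orexin A challenge wells and 100% = SB-334867-A antagonist wells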
GPR7 antagonist – blocks human GPR7 receptor signaling | P48145 | GPR7-expressing cells, fluorescence antagonist assay | inhibition, % at 4.4 µM | 290,000 compounds, 1.1% hits | AID 1861; in the data active = inhibition above about 16%, passing the limit was not always enough;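 also: cells stimulated with the agonist NPW; 0% = agonist with vehicle and 100% = vehicle without agonist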
Target sequence (P48145 whole entry, looked up): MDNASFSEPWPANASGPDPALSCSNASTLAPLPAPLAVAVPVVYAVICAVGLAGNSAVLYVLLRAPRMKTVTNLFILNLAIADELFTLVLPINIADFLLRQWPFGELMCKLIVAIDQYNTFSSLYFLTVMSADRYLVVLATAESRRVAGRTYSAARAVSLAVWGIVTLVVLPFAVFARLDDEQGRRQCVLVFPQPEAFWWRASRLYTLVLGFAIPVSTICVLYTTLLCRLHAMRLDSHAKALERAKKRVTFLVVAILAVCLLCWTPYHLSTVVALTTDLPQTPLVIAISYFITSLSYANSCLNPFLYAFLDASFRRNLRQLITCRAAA
* = called active by the depositor; · = no result given. Sampled rows, rich in hits. Any-hit rate of the full collection: about 3.1%.

SMILES	GalR3 antag	CHO parental Ca	OX1R antag-1	OX1R antag-2	GPR7 antagonist
CC(OC(=O)c1n[nH]c2ccccc12)C(=O)Nc1ccccc1[N+](=O)[O-] (stereo not drawn)	-6	-25	36*	12	·
Cc1nn(Cc2ccc(C(=O)N3CCN(C(=O)c4ccco4)CC3)o2)c(C)c1[N+](=O)[O-]	-2	-12	66*	-17	-10
COc1ccc(NC(=O)/C(Cl)=C(/Cl)S(=O)Cc2ccccc2)cn1 (stereo not drawn)	10	7	6	7	40*
COC(=O)c1cccc(Cn2c(Cl)c(/C=N/NC(=O)c3ccco3)sc2=O)c1	-7	-18	-2	-18	7
CCCCC(CC)C(=O)Oc1ccc(O)c(C(C)(C)C)c1 (stereo not drawn)	-9	5	18	-29	30*
CCN1C[C@@H]2[C@@H]3C(=O)N(C)C(=O)[C@@H]3[C@](C)(C1=O)N2C(=O)c1ccc(Br)cc1	-3	·	·	·	·
CC1Cc2ccccc2N1C(=O)c1ccc(N2CCCCC2)c([N+](=O)[O-])c1 (stereo not drawn)	4	-16	50*	-13	-10
O=C(COC(=O)c1cccc(C(F)(F)F)c1)NCc1ccccc1	-5	49*	32	10	-5
CCOC(=O)C1CCCN(C(=O)c2ccc(S(=O)(=O)NCc3ccco3)cc2)C1 (stereo not drawn)	-2	-5	16	-20	·
CCN(CC)C(=O)c1ncn2c1C(=O)N[C@H](C)C2	-4	·	·	·	·
Cc1cc2nc(SCCOC(=O)Nc3ccccc3)nc(C)c2cc1C	0	-50	72*	-23	1
Cc1ccc(NCC2(N=Cc3ccccc3)OC(CO)C(O)C2O)cc1 (stereo not drawn)	-5	·	·	·	·
COc1cc(/C=C2\SC(=O)NC2=O)ccc1Oc1ccc([N+](=O)[O-])cn1	6	-5	53*	-9	3
CC(=O)N(C)C1=C(N2CCOCC2)C(=O)c2ccccc2C1=O	·	-4	73*	8	-4
CS(=O)(=O)c1ccc2nc(NC(=O)CS(=O)(=O)Cc3ccccc3)sc2c1	-6	-8	71*	11	-4
O=S(=O)(c1ccc(Cl)cc1)N1CCN(C2CCN(Cc3ccccc3)CC2)CC1	-4	-14	9	-34	0
CN1CCN([C@@H]2CS(=O)(=O)N[C@H]2COCc2ccccc2)CC1	-5	·	·	·	·
CCN1C(=O)/C(=C/c2ccc(N3CCCC3)cc2)NC1=S	-3	62*	27	74*	10
COc1ccc(C(=O)Nc2ccc(-c3ccc(C)o3)cc2)cc1S(=O)(=O)N1CCOCC1	94*	11	41	-2	-9
N#CC1=C(N)Oc2cc(O)c(Cl)cc2C1c1ccccc1F (stereo not drawn)	-6	30*	28	21	-11
COc1ccccc1C(=O)NC(=O)COC(=O)c1ccc([N+](=O)[O-])cc1	-3	-18	50*	-16	·
O=C(Nc1cccc(Oc2ccccc2)c1)C1Cc2c(-c3cccc(F)c3)ccnc2O1 (stereo not drawn)	-4	·	·	·	·
NC(=O)Nc1ccc(C(=O)OCC(=O)c2c[nH]c3ccccc23)cc1	-6	-1	6	18	·
COCCCNC(=O)CN(Cc1ccc(Cl)cc1)S(C)(=O)=O	9	-11	15	9	-5
CCN1CCN(c2oc(COc3ccc(-c4ccccc4)cc3)nc2C#N)CC1	-8	-15	15	-10	12
SMILES	GalR3 antag	CHO parental Ca	OX1R antag-1	OX1R antag-2	GPR7 antagonist
CCCCCn1c(=NC(=O)c2ccco2)c(C(=O)OCC)cc2c(=O)n3ccccc3nc21	-5	-15	51*	-24	-5
O=C(Nc1ccc2c(c1)N(S(=O)(=O)c1cccs1)CCC2)c1c(F)cccc1Cl	-7	-3	55*	11	·
O=C(C1=C(c2ccccc2)C(=O)c2ccccc2C1=O)c1ccccc1	-11	·	·	·	-19
CC(=O)Nc1ccc(C(=O)OCC(=O)NCc2cccs2)cc1	-6	-2	13	-21	·
Cc1noc(C)c1COc1ccc(CC(=O)NCc2ccccc2)cc1	-3	-14	20	-9	18*
COc1cc(CN2CC(=O)N(c3cccc(Cl)c3C)C2=S)cc(OC)c1OC	-10	-7	27	13	0
CCC/C(O)=C1\C(=O)CC(C)(C)CC1=Nc1ccc(OC)cc1OC	-1	-25	25	-30	16*
COc1ccc(C(=O)NCCS(=O)(=O)NCc2ccccc2OC)cc1	11	-20	8	-10	·
CCNc1nc2nc3ccc(C)cn3c(=O)c2cc1C(=O)NCC1CCCO1 (stereo not drawn)	-4	-17	64*	-23	-4
CN(CCNC(=O)C1CCCN(c2ncnc3c2nc2n3CCCCC2)C1)Cc1ccccc1 (stereo not drawn)	1	-27	18	-28	-8
CCOC(=O)[C@]12CCC=C1N(Cc1ccccc1)C(=O)[C@H](CC(=O)N1CCN(C(=O)c3ccco3)CC1)C2	1	·	·	·	·
CSCC[C@H](NC(=O)[C@H](Cc1ccccc1)n1c(=O)[nH]c2ccccc2c1=O)C(=O)NCC1CCC(C(=O)O)CC1 (stereo partly drawn)	-7	-5	9	-4	6
Cc1cc(N2CCOCC2)nc2ccccc12	-2	-19	15	-27	-8
CC(NC(=O)c1cc2c(=O)n3ccccc3nc2n(CC2CCCO2)c1=N)c1ccccc1 (stereo not drawn)	-9	-9	37*	-19	0
CCN1CCN(C(=O)C2CCCN(S(=O)(=O)c3cccc4nsnc34)C2)CC1 (stereo not drawn)	-7	-13	52*	-16	-8
CN(Cc1ccccc1)C(=O)CN1C(=O)c2ccc([N+](=O)[O-])cc2C1=O	-9	-4	70*	-30	17
CCOc1ccccc1N(CC(=O)Nc1c(C)n(C)n(-c2ccccc2)c1=O)S(=O)(=O)c1ccccc1	4	-9	57*	-2	-15
O=C(COc1ccc(Br)cc1)Nc1ccc2c(c1)C(=O)NC2=O	-5	13	18	17	8
CCN(C(=O)COC(=O)c1ccc([N+](=O)[O-])o1)C1CCCCC1	0	1	29*	-5	·
CC(C)OC(=O)NC(C)(C)COC(=O)Nc1cccc(Cl)c1	-6	35*	31	20	-2
Nc1nc(-c2ccc(Cl)cc2)cc(C(F)(F)F)n1	-8	39*	14	-2	-15
COc1ccc(C2CCN(CC(=O)N(C)C)CC2O)cc1 (stereo not drawn)	-3	-2	12	-3	-7
COc1ccc2[nH]c(=O)cc(C(=O)O)c2c1	-3	-13	-4	-15	13
COCCN1Cc2cc(C(=O)OC)c3c(c2C1=O)c1ccccc1n3S(=O)(=O)c1ccc(C)cc1	-3	·	·	·	·
C[n+]1ccc(/C=C/c2ccccc2O)c2ccccc21	-3	-10	72*	-15	4
COc1ccc(NC(=O)CSc2nnc(-c3ccccc3)n2Cc2ccco2)cc1OC	-4	-26	38*	-11	-4
CCOC(=O)c1c(-c2ccccc2)csc1NC(=O)CSc1nc(C)cc(C)n1	-7	37*	36	-4	8
COC(=O)c1ccc2c(c1O)C(=O)c1ccccc1C2=O	0	-22	59	-18	-1
CCOc1ccc(S(=O)(=O)Nc2ccc(C(=O)NCC(c3ccccc3)N(C)C)cc2)cc1 (stereo not drawn)	-4	-6	9	-13	12
CCOC(=O)c1ccc2[nH]c3c(c2c1)CCCC3O (stereo not drawn)	-6	-4	18	-10	15
